Reference: ChEMBL document CHEMBL4393678, “Novel Tetrahydroquinazolinamines as Selective Histamine 3 Receptor Antagonists for the Treatment of Obesity” (J Med Chem, 2019)
Calls of active or inactive are those of the source. The calls are words filed in the database; no cut-off is given here.

Columns and labels:
[1] = molecular target: Kappa-type opioid receptor (Homo sapiens) (UniProt P41145); test: Antagonist activity at Gi-coupled KOR (unknown origin) expressed in HEK293T cells assessed as reduction in histamine-induced inhibition of forskolin-stimulated cAMP accumulation preincubated for 10 to 15 followed by histamine addition for 10 mins and subsequent forskolin-stimulation by Glo-sensor assay; assay type: functional, cell-based
Sequence of Kappa-type opioid receptor (Homo sapiens) (P41145 whole entry): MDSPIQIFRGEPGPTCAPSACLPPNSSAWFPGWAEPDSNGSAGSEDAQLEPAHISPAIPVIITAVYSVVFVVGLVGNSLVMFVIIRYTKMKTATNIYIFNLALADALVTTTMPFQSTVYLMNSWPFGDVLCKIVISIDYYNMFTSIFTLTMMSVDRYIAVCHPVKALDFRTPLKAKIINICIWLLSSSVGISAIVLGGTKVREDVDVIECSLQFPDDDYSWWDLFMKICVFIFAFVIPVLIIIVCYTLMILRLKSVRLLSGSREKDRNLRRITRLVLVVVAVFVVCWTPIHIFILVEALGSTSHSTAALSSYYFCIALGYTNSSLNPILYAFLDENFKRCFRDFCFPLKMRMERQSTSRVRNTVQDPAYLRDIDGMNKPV

[2] = molecular target: Voltage-gated inwardly rectifying potassium channel KCNH2 (Homo sapiens, UniProt Q12809); test: Inhibition of tracer Red binding to human ERG expressed in membranes up to 10 uM after 3 hrs by fluorescence polarization assay
Sequence of Voltage-gated inwardly rectifying potassium channel KCNH2 (Q12809 whole entry): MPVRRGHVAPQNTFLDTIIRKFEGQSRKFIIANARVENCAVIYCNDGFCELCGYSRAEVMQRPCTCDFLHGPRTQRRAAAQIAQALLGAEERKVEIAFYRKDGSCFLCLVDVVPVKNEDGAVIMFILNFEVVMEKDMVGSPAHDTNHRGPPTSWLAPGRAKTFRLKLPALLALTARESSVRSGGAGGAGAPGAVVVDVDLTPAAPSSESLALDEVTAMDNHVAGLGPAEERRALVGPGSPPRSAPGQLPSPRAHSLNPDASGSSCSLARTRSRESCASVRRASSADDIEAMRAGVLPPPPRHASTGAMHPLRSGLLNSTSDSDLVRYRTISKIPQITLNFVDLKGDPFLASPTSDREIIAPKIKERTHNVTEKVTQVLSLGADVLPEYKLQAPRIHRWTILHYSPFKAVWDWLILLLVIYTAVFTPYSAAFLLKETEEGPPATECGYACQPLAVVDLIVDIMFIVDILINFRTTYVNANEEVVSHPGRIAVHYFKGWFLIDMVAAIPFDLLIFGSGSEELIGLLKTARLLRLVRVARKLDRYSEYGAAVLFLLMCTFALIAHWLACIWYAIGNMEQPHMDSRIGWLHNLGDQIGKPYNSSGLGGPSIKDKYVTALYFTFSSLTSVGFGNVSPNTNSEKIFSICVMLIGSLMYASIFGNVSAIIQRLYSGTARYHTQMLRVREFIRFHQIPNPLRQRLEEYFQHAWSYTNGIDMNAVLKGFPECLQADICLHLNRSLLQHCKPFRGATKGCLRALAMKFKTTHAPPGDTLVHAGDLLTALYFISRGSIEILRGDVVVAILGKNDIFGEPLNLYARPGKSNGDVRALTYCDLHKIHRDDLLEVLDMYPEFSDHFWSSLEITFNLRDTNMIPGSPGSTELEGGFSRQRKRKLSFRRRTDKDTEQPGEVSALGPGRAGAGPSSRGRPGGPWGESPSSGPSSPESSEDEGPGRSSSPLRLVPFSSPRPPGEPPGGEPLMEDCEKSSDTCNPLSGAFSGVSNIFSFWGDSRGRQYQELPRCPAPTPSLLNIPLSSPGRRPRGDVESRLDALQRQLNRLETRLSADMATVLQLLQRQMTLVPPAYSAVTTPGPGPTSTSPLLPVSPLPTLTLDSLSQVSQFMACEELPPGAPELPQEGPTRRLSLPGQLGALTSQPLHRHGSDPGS

[3] = Cmax in C57BL/6J mouse brain at 20 mg/kg, po by LC-MS/MS analysis; assay type: ADME, organism-based; design: dose 20 mg/kg, route oral; conditions: in vivo
Outline: (§1)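 Male C57BL/6J mice (6-8 weeks, 20 ± 5 g) fasted overnight (12-16 h) got a single 20 mg/kg oral dose as 2.5 mg/mL suspension in 1% w/v gum acacia; n=5 per time point. Serum and brain (PBS homogenate 1:6 w/v) sampled up to 24 h. Parent and demethylated metabolite quantified by LC-MS/MS after liquid-liquid extraction (C18, MRM, phenacetin internal standard; linear 0.25-200 ng/mL). Two-compartment open model fit.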

[4] = Cmax in C57BL/6J mouse brain assessed as 4-(2-Amino-8-methyl-5,6,7,8-tetrahydroquinazolin-4-yl)phenol level at 20 mg/kg, po by LC-MS/MS analysis; assay type: ADME, organism-based; design: dose 20 mg/kg, route oral; conditions: in vivo; outline: as §1
Mus musculus [5] = test: Anti-obesity activity in 16 hrs fasted high fat diet-induced obese C57BL/6J mouse model assessed as change in blood glucose level at 10 to 20 mg/kg, po treated prior to glucose addition measured after 15 to 120 mins by IPGTT; assay type: functional, organism-based
Outline: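 Mice fasted 16 h; baseline tail-vein glucose read by glucometer. Glucose given i.p. at 2 g/kg (C57BL/6J) or 1 g/kg (db/db).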

Mus musculus [6] = test: Anti-obesity activity in high fat diet-induced obese C57BL/6J mouse model assessed as change in HDL level at 10 to 20 mg/kg, po measured after 6 weeks; assay type: functional, organism-based
Outline: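 At the end of treatment (six weeks HFD, four weeks db/db), mice euthanized with avertin 350 mg/kg. Blood taken by cardiac puncture into 3.8% sodium citrate. Plasma separated at 4000 rpm and stored at -80 °C. TG, TC, HDLc and LDLc measured on a bio-analyzer.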

Histamine H3 receptor = Histamine H3 receptor (Homo sapiens, UniProt Q9Y5N1); test: Antagonist activity at recombinant human Gi-coupled H3 receptor expressed in HEK293T cells assessed as reduction in histamine-induced inhibition of forskolin-stimulated cAMP accumulation preincubated for 10 to 15 followed by histamine addition for 10 mins and subsequent forskolin-stimulation by Glo-sensor assay; assay type: functional, cell-based
Sequence of Histamine H3 receptor (Q9Y5N1 whole entry): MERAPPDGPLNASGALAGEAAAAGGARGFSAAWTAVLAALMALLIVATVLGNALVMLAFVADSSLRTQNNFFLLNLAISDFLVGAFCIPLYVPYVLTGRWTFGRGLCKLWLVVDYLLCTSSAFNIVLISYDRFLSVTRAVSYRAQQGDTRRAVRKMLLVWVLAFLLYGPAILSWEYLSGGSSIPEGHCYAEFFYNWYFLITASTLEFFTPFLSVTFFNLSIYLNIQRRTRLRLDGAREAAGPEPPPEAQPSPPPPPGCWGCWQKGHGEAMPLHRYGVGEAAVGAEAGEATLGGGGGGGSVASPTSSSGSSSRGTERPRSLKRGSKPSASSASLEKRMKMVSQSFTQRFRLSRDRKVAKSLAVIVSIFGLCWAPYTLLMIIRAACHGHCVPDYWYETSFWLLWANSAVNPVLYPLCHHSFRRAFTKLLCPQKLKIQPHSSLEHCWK

[7] = Tmax in C57BL/6J mouse brain at 20 mg/kg, po by LC-MS/MS analysis; assay type: ADME, organism-based; outline: as §1
[8] = Cmax in C57BL/6J mouse serum at 20 mg/kg, po by LC-MS/MS analysis; assay type: ADME, organism-based; design: dose 20 mg/kg, route oral; outline: as §1
[9] = molecular target: T1, Muscarinic acetylcholine receptor M1 (Homo sapiens) (UniProt P11229); test: Antagonist activity at M1R (unknown origin) expressed in HEK293 cells harboring luc2P/NFAT-RE plasmid at 10 uM after 6 to 8 hrs by luciferase reporter gene assay; assay type: cell-based
T1 sequence (whole entry): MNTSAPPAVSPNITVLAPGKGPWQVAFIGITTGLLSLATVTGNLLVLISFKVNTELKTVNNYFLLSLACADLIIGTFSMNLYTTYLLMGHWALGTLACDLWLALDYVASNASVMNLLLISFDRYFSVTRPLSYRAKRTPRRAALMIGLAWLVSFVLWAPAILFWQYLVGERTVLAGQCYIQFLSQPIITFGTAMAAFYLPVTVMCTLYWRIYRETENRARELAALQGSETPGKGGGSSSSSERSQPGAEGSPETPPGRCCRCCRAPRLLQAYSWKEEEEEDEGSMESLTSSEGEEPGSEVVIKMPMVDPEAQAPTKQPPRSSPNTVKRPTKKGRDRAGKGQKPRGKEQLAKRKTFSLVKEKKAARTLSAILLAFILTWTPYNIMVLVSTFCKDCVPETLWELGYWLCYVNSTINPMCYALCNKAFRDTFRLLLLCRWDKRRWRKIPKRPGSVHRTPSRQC
Outline: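 NFAT-RE luciferase assay in HEK293T cells transiently co-transfected with luc2P/NFAT-RE plasmid and receptor plasmid. Cells plated in DMEM and incubated overnight at 37 °C, 5% CO₂. Compounds and reference ligands applied for 6-8 h. Luciferase read after adding Bright-Glo substrate (1 mg/ml final).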

[10] = AUClast in C57BL/6J mouse brain at 20 mg/kg, po by LC-MS/MS analysis; assay type: ADME, organism-based; design: dose 20 mg/kg, route oral, time 0 - last
Outline: (§2)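 Male C57BL/6J mice, 6-8 weeks, 20 ± 5 g, fasted overnight (12-16 h), n = 5 per time point. Single 20 mg/kg oral dose given by feeding needle as a 2.5 mg/mL suspension in 1% w/v gum acacia and water. Serum and brain (homogenized 1:6 w/v in PBS) sampled up to 24 h. Liquid-liquid extraction, then LC-MS/MS in positive MRM mode with phenacetin as internal standard. Linear range 0.25-200 ng/mL. Non-compartmental and compartmental analysis.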

[11] = Toxicity in lean C57BL/6J mouse assessed as effect on cumulative food intake at 20 mg/kg, po; assay type: organism-based; conditions: in vivo
Outline: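 Lean male C57BL/6J mice fasted 12 h (8 am-8 pm, water available), singly housed, given 20 mg/kg orally in 5% gum acacia/saline or vehicle. Cumulative food intake measured over 4 h night phase (9 pm-1 am) starting 30 min after dosing.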

Mus musculus [12] = test: Anorexic effect in 12 hrs fasted db/db-induced obese C57BL/6J mouse model assessed as reduction in cumulative food intake at 20 mg/kg, po pretreated for 30 mins followed by food addition measured after 4 hrs in presence of histidine decarboxylase inhibitor alpha-MDLH; assay type: functional, organism-based
Outline: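 Mice starved 12 h (8:00 am to 8:00 pm) with water available, then housed singly. Compound given orally in 5% gum acacia in normal saline; vehicle group received the same. Cumulative food intake measured over 4 h of the night phase (9:00 pm to 1:00 am), starting 30 min after dosing. Antagonism arms: imitet 5 mg/kg i.p. 30 min before compound, or α-methyl-DL-histidine 20 mg/kg i.p. 2 h before.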

Mus musculus [13] = test: Anti-obesity activity in high fat diet-induced obese C57BL/6J mouse model assessed as change in body weight at 20 mg/kg, po measured after 6 weeks (reference value: 3.86 +/- 0.99 g); assay type: functional
Mus musculus [14] = test: Anti-obesity activity in high fat diet-induced obese C57BL/6J mouse model assessed as change in body weight at 10 mg/kg, po measured after 6 weeks (reference value: 3.86 +/- 0.99 g); assay type: functional
Outline: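 Male C57BL/6J mice (6–8 weeks, 22–25 g) on high-fat diet, with a normal-chow group included. Daily chronic oral dosing against vehicle for six weeks. Percent body weight change followed over the treatment days, and net body weight change taken at six weeks. n=5-6 per group. Two-way ANOVA, or one-way ANOVA with Newman-Keuls test.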

[15] = AUClast in C57BL/6J mouse brain assessed as 4-(2-Amino-8-methyl-5,6,7,8-tetrahydroquinazolin-4-yl)phenol level at 20 mg/kg, po by LC-MS/MS analysis; assay type: ADME, organism-based; design: dose 20 mg/kg, time 0 - last, route oral; conditions: in vivo; outline: as §2

For COc1ccc(-c2nc(N)nc3c2CCCC3C)cc1 (racemic), the INH [1] was greater than 10 µM, the “inhibition (INH)” value [2] was “Not Active” and the Cmax [3] was 323 ng/g. The Cmax [4] was 101 ng/g, the Activity (Mus musculus [5]) was “inactive” and the Activity (Mus musculus [6]) was “inactive”. It also gave an IC50 (Histamine H3 receptor) of 40 nM, a Tmax [7] of 30 min and a Cmax [8] of 3360 ng/mL. For the same compound, the inhibition [9] was “inactive”, the AUC(0-t) [10] was 310 ng·h/mL and the Activity [11] was “Non-Toxic”. For the same compound, the Activity (Mus musculus [12]) was “inactive”, the Activity (Mus musculus [13]) was 0.8 g and the Activity (Mus musculus [14]) was 2.6 g. The AUClast [15] was 100.7 ng·h/mL.
